In ChEMBL document CHEMBL1143592, “N-terminal sugar conjugation and C-terminal Thr-for-Thr(ol) exchange in radioiodinated Tyr3-octreotide: effect on cellular ligand trafficking in vitro and tumor accumulation in vivo” (J Med Chem, 2005) one finds IC50 and ID/g data, which are given here for 10 compounds.

The target of assay [1] is Somatostatin receptor type 4 (Homo sapiens, UniProt P31391). Kind of assay: In vitro inhibition of [125I][Leu8,D-Trp22,Tyr25] somatostatin 28 binding to human somatostatin receptor type 4 expressed in CCL39 cells; (n=3). In kind it is cell-based. The essentials:
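Membrane pellets from CCL39 cells stably expressing hsst4 were sectioned onto slides for receptor autoradiography. Full displacement of the universal somatostatin radioligand used unlabeled peptide at 0.1–1000 nM, with somatostatin 28 run in parallel at the same concentrations. Values are mean ± SD.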

In assay [2] the target is Somatostatin receptor type 1 (Homo sapiens, UniProt P30872). Kind of assay: In vitro inhibition of [125I][Leu8,D-Trp22,Tyr25] somatostatin 28 binding to human somatostatin receptor type 1 expressed in CHO-K1 cells; (n=3). Format: cell-based.
The target in assay [3] is Somatostatin receptor type 2 (Rattus norvegicus) (UniProt P30680). Kind of assay: In vivo tumor accumulation was determined in nude mice bearing rat pancreatic AR42J tumor cell expressed with somatostatin receptor type 2;60 min p.i.; (n=3-5). Format: functional, organism-based. The conditions noted are these: AR-42J. The essentials: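 Female Swiss nu/nu mice, 6–8 weeks, were inoculated s.c. in the flank with (2.5–5) × 10⁶ AR42J cells in serum-free RPMI 1640 and used after 10 days (tumors 150–500 mg). About 370 kBq of radioiodinated peptide in 100 µL PBS pH 7.4 was given i.v. into the tail vein. Tumor was excised 60 min p.i. and gamma-counted; results are % ID/g.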

In assay [4] the target is Somatostatin receptor type 3 (Homo sapiens, UniProt P32745). Kind of assay: In vitro inhibition of [125I][Leu8,D-Trp22,Tyr25] somatostatin 28 binding to human somatostatin receptor type 3 expressed in CCL39 cells; (n=3). Format: cell-based.
The target in assay [5] is Somatostatin receptor type 5 (Homo sapiens, UniProt P35346). Kind of assay: In vitro inhibition of [125I][Leu8,D-Trp22,Tyr25] somatostatin 28 binding to human somatostatin receptor type 5 expressed in CHO-K1 cells; (n=3). Format: cell-based.
[6] abbreviates: tested as the 123I-labelled form.

Sequence of Somatostatin receptor type 1 (P30872 whole entry): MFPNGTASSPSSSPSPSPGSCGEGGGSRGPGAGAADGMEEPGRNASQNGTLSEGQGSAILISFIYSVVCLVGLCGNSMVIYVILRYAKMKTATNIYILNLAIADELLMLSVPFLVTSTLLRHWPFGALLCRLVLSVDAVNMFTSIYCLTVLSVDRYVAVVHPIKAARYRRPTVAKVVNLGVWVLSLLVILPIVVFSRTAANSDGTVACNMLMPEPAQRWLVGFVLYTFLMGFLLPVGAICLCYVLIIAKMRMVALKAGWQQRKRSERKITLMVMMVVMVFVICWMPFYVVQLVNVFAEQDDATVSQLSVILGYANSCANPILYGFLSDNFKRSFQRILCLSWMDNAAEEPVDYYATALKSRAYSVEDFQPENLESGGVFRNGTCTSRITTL
Sequence of Somatostatin receptor type 4 (P31391 whole entry): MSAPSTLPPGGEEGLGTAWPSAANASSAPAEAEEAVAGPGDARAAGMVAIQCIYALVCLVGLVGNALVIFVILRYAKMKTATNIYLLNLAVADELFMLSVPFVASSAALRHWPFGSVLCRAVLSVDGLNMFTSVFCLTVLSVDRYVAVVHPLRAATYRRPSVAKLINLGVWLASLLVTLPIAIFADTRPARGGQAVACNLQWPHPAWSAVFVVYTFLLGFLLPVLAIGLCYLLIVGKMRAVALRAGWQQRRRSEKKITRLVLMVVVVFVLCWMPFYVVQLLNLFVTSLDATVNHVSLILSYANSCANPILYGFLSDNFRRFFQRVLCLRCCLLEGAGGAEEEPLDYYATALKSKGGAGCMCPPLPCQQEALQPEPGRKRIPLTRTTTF
Sequence of Somatostatin receptor type 3 (P32745 whole entry): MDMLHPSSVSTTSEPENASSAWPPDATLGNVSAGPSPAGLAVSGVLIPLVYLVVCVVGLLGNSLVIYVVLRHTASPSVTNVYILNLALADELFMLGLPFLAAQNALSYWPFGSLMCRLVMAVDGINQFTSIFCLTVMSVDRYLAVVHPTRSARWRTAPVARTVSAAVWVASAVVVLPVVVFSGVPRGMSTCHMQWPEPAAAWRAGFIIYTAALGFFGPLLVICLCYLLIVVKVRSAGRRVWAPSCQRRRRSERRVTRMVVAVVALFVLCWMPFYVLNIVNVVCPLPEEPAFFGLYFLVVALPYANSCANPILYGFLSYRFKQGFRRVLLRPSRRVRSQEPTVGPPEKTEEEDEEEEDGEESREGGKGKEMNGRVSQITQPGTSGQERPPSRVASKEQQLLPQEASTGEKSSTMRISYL
Sequence of Somatostatin receptor type 2 (Rattus norvegicus) (P30680 whole entry): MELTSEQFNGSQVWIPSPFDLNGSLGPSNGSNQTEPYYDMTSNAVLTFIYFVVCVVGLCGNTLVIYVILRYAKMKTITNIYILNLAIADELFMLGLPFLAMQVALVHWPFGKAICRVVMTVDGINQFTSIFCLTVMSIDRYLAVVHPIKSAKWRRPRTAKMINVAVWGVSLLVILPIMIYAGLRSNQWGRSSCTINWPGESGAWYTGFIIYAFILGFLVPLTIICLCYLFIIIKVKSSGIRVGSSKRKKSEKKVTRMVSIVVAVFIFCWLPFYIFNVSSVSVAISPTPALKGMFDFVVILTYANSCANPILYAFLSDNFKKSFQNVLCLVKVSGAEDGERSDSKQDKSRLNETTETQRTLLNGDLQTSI
Sequence of Somatostatin receptor type 5 (P35346 whole entry): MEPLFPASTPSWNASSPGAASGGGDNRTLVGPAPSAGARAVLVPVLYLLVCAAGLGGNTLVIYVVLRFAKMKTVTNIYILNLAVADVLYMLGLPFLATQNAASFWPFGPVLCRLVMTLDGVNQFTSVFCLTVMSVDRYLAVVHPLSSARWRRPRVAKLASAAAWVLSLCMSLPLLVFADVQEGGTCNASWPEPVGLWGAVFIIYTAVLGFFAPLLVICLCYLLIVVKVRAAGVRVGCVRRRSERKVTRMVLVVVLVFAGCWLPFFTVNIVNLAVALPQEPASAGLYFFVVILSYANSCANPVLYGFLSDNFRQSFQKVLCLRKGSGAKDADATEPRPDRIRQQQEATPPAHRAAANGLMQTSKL

As a reminder, the IC50 is the concentration that gives 50% inhibition. A high value points to lower potency. Turning to EDOTREOTIDE YTTRIUM, the IC50 in assay [1] and in assay [2] (cho-k1) was above 10000 nM throughout.

With `C[C@@H](O)[C@H](NC(=O)[C@@H]1CSSC[C@H](NC(=O)[C@H](N)Cc2ccccc2)C(=O)N[C@@H](Cc2ccc(O)c(I)c2)C(=O)N[C@H](Cc2c[nH]c3ccccc23)C(=O)N[C@@H](CCCCN)C(=O)N[C@@H]([C@@H](C)O)C(=O)N1)C(=O)O`, the ID/g in assay [3] (setting [6]) was found to be 21.2%. Regarding `C[C@@H](O)[C@H](NC(=O)[C@@H]1CSSC[C@H](NC(=O)[C@@H](Cc2ccccc2)NC(=O)CCS[C@@H]2O[C@@H](CO)[C@H](O)[C@H](O)[C@@H]2O)C(=O)N[C@@H](Cc2ccc(O)c(I)c2)C(=O)N[C@H](Cc2c[nH]c3ccccc23)C(=O)N[C@@H](CCCCN)C(=O)N[C@@H]([C@@H](C)O)C(=O)N1)C(=O)O`, the IC50 in assay [1] is 482 nM; in assay [2] (cho-k1), above 1000 nM; in assay [4] (ccl39), 491 nM; in assay [5], 413 nM.

Consider `C[C@@H](O)[C@H](CO)NC(=O)[C@@H]1CSSC[C@H](NC(=O)[C@@H](N)Cc2ccccc2)C(=O)N[C@@H](Cc2ccc(O)c(I)c2)C(=O)N[C@H](Cc2c[nH]c3ccccc23)C(=O)N[C@@H](CCCCN)C(=O)N[C@@H]([C@@H](C)O)C(=O)N1`, for which the ID/g in assay [3] (tested as the 125I-labelled form) is 5.5%. `C[C@@H](O)[C@H](NC(=O)[C@@H]1CSSC[C@H](NC(=O)[C@@H](Cc2ccccc2)NC[C@H]2O[C@H](O)[C@H](O)[C@@H](O)[C@@H]2O)C(=O)N[C@@H](Cc2ccc(O)c(I)c2)C(=O)N[C@H](Cc2c[nH]c3ccccc23)C(=O)N[C@@H](CCCCN)C(=O)N[C@@H]([C@@H](C)O)C(=O)N1)C(=O)O` yielded an ID/g in assay [3] (setting [6]) of 20.5%. `C[C@@H](O)[C@H](CO)NC(=O)[C@@H]1CSSC[C@H](NC(=O)[C@H](Cc2ccccc2)NC[C@]2(O)OC[C@H](O)[C@@H](O[C@@H]3O[C@@H](CO)[C@@H](O[C@@H]4O[C@@H](CO)[C@@H](O)[C@H](O)[C@@H]4O)[C@H](O)[C@@H]3O)[C@@H]2O)C(=O)N[C@@H](Cc2ccc(O)c(I)c2)C(=O)N[C@H](Cc2c[nH]c3ccccc23)C(=O)N[C@@H](CCCCN)C(=O)N[C@@H]([C@@H](C)O)C(=O)N1` registered an ID/g in assay [3] (setting [6]) of 4.9%. The same measure, in the same setting: with `C[C@@H](O)[C@H](CO)NC(=O)[C@@H]1CSSC[C@H](NC(=O)[C@H](Cc2ccccc2)NC[C@]2(O)OC[C@H](O)[C@@H](O)[C@@H]2O)C(=O)N[C@@H](Cc2ccc(O)c(I)c2)C(=O)N[C@H](Cc2c[nH]c3ccccc23)C(=O)N[C@@H](CCCCN)C(=O)N[C@@H]([C@@H](C)O)C(=O)N1` the figure was 8.7%. As for `C[C@@H](O)[C@H](NC(=O)[C@@H]1CSSC[C@H](NC(=O)[C@@H](Cc2ccccc2)NC(=O)CN2CCN(CC(=O)O)CCN(CC(=O)O)CCN(CC(=O)O)CC2)C(=O)N[C@@H](Cc2ccc(O)cc2)C(=O)N[C@H](Cc2c[nH]c3ccccc23)C(=O)N[C@@H](CCCCN)C(=O)N[C@@H]([C@@H](C)O)C(=O)N1)C(=O)O`, the IC50 in assay [2] is above 10000 nM; in assay [4], above 1000 nM. Consider `C[C@@H](O)[C@H](NC(=O)[C@@H]1CSSC[C@H](NC(=O)[C@H](Cc2ccccc2)NC[C@]2(O)OC[C@H](O)[C@@H](O[C@@H]3O[C@@H](CO)[C@@H](O[C@@H]4O[C@@H](CO)[C@@H](O)[C@H](O)[C@@H]4O)[C@H](O)[C@@H]3O)[C@@H]2O)C(=O)N[C@@H](Cc2ccc(O)c(I)c2)C(=O)N[C@H](Cc2c[nH]c3ccccc23)C(=O)N[C@@H](CCCCN)C(=O)N[C@@H]([C@@H](C)O)C(=O)N1)C(=O)O`, for which the ID/g in assay [3] (setting [6]) turned out to be 25.1%. Regarding `C[C@@H](O)[C@H](NC(=O)[C@@H]1CSSC[C@H](NC(=O)[C@@H](Cc2ccccc2)NC(=O)CCS[C@@H]2O[C@@H](CO)[C@@H](O)[C@H](O)[C@@H]2O)C(=O)N[C@@H](Cc2ccc(O)c(I)c2)C(=O)N[C@H](Cc2c[nH]c3ccccc23)C(=O)N[C@@H](CCCCN)C(=O)N[C@@H]([C@@H](C)O)C(=O)N1)C(=O)O`, the IC50 is 356 nM in assay [1], above 1000 nM in assay [2] (cho-k1), 398 nM in assay [4] (ccl39) and 310 nM in assay [5].
